Assay results reported in ChEMBL document CHEMBL3872252, “New bithiazolyl hydrazones: Novel synthesis, characterization and antitubercular evaluation” (Bioorg Med Chem Lett, 2017).
≈ marks a conversion by molar mass, not a printed value.

Assays:
[1] = system: Pseudomonas aeruginosa; experiment: Growth inhibition of Pseudomonas aeruginosa at 3 ug/ml; type: functional; settings: read-out: GI
Method in brief: (§1)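 Screened against Gram-negative E. coli and P. aeruginosa and Gram-positive S. aureus and B. subtilis. Compound was tested at 3 µg/ml, and the read-out is percent growth inhibition.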

[2] = system: Staphylococcus aureus; experiment: Growth inhibition of Staphylococcus aureus at 3 ug/ml; type: functional; settings: read-out: GI; method in brief: as §1
[3] = Selectivity index, ratio of GI50 for human THP1 cells to MIC90 for Mycobacterium tuberculosis H37Ra ATCC 25177 active stage; type: toxicity, cell-based, THP-1; settings: read-out: Selectivity Index
Method in brief: (§2)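 Cytotoxicity was measured on human MCF-7, HCT116 and THP-1 cells by MTT assay, with paclitaxel as reference. GI50 is the concentration inhibiting 50% of cell growth. The selectivity index is GI50 for the given cell line divided by MIC90 for the given mycobacterial strain and stage.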

[4] = Cytotoxicity against human THP1 cells by MTT assay; type: toxicity, cell-based, THP-1
[5] = Cytotoxicity against human HCT116 cells by MTT assay; type: toxicity, cell-based, HCT-116
[6] = system: Staphylococcus aureus; experiment: Growth inhibition of Staphylococcus aureus at 30 ug/ml; type: functional; settings: read-out: GI
[7] = Cytotoxicity against human MCF7 cells by MTT assay; type: toxicity, cell-based
[8] = Antitubercular activity against Mycobacterium bovis BCG ATCC 35743 dormant stage measured on day 12 by nitrate reductase based two-fold dilution assay; type: functional, Mycobacterium bovis BCG str. ATCC 35743; settings: Mycobacterium tuberculosis variant bovis BCG, ATCC 35743, 288 h
[9] = Selectivity index, ratio of GI50 for human MCF7 cells to MIC90 for Mycobacterium tuberculosis H37Ra ATCC 25177 dormant stage; type: toxicity, cell-based; settings: read-out: Selectivity Index
Method in brief: (§3)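 Cytotoxicity was measured on human MCF-7, HCT116 and THP-1 cells by MTT assay, with paclitaxel as reference. The selectivity index is GI50 for the given cell line divided by MIC90 for the given mycobacterial strain and stage.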

[10] = Selectivity index, ratio of GI50 for human HCT116 cells to MIC90 for Mycobacterium tuberculosis H37Ra ATCC 25177 active stage; type: toxicity, cell-based, HCT-116; settings: read-out: Selectivity Index; method in brief: as §2
[11] = system: Escherichia coli; experiment: Growth inhibition of Escherichia coli at 30 ug/ml; type: functional; settings: read-out: GI
[12] = system: Bacillus subtilis; experiment: Growth inhibition of Bacillus subtilis at 3 ug/ml; type: functional; settings: read-out: GI; method in brief: as §1
[13] = Selectivity index, ratio of GI50 for human THP1 cells to MIC90 for Mycobacterium tuberculosis H37Ra ATCC 25177 dormant stage; type: toxicity, cell-based, THP-1; settings: read-out: Selectivity Index; method in brief: as §3
[14] = Selectivity index, ratio of GI50 for human THP1 cells to MIC90 for Mycobacterium bovis BCG ATCC 35743 dormant stage; type: toxicity, cell-based, THP-1; settings: read-out: Selectivity Index; method in brief: as §3
[15] = Selectivity index, ratio of GI50 for human THP1 cells to MIC90 for Mycobacterium bovis BCG ATCC 35743 active stage; type: toxicity, cell-based, THP-1; settings: read-out: Selectivity Index; method in brief: as §2
[16] = Selectivity index, ratio of GI50 for human MCF7 cells to MIC90 for Mycobacterium bovis BCG ATCC 35743 dormant stage; type: toxicity, cell-based; settings: read-out: Selectivity Index; method in brief: as §3
[17] = system: Bacillus subtilis; experiment: Growth inhibition of Bacillus subtilis at 10 ug/ml; type: functional; settings: read-out: GI
[18] = Antitubercular activity against Mycobacterium tuberculosis H37Ra ATCC 25177 dormant stage infected in human THP1 cells measured on day 12 by nitrate reductase assay; type: functional, THP-1; settings: ATCC 25177, 288 h
[19] = Antitubercular activity against Mycobacterium tuberculosis H37Ra ATCC 25177 active stage infected in human THP1 cells measured on day 8 by nitrate reductase assay; type: functional, THP-1; settings: ATCC 25177, 192 h
[20] = system: Staphylococcus aureus; experiment: Growth inhibition of Staphylococcus aureus at 10 ug/ml; type: functional; settings: read-out: GI
[21] = Antitubercular activity against Mycobacterium bovis BCG ATCC 35743 active stage measured on day 8 by nitrate reductase based two-fold dilution assay; type: functional, Mycobacterium bovis BCG str. ATCC 35743; settings: Mycobacterium tuberculosis variant bovis BCG, ATCC 35743, 192 h
[22] = Selectivity index, ratio of GI50 for human HCT116 cells to MIC90 for Mycobacterium bovis BCG ATCC 35743 active stage; type: toxicity, cell-based, HCT-116; settings: read-out: Selectivity Index; method in brief: as §2
[23] = system: Escherichia coli; experiment: Growth inhibition of Escherichia coli at 10 ug/ml; type: functional; settings: read-out: GI
[24] = system: Pseudomonas aeruginosa; experiment: Growth inhibition of Pseudomonas aeruginosa at 10 ug/ml; type: functional; settings: read-out: GI
[25] = system: Escherichia coli; experiment: Antibacterial activity against Escherichia coli; type: functional
[26] = Selectivity index, ratio of GI50 for human HCT116 cells to MIC90 for Mycobacterium bovis BCG ATCC 35743 dormant stage; type: toxicity, cell-based, HCT-116; settings: read-out: Selectivity Index; method in brief: as §3
[27] = system: Bacillus subtilis; experiment: Growth inhibition of Bacillus subtilis at 30 ug/ml; type: functional; settings: read-out: GI
[28] = system: Escherichia coli; experiment: Growth inhibition of Escherichia coli at 3 ug/ml; type: functional; settings: read-out: GI; method in brief: as §1
[29] = system: Pseudomonas aeruginosa; experiment: Growth inhibition of Pseudomonas aeruginosa at 30 ug/ml; type: functional; settings: read-out: GI
[30] = Selectivity index, ratio of GI50 for human HCT116 cells to MIC90 for Mycobacterium tuberculosis H37Ra ATCC 25177 dormant stage; type: toxicity, cell-based, HCT-116; settings: read-out: Selectivity Index; method in brief: as §3
[31] = Antitubercular activity against Mycobacterium tuberculosis H37Ra ATCC 25177 dormant stage measured on day 12 by XTT reduction menadione based two-fold dilution assay; type: functional; settings: ATCC 25177, 288 h
Method in brief: (§4)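 M. tuberculosis H37Ra ATCC 25177 was exposed to 0.7–100 μg/mL in two-fold steps (0.7, 1.5, 3.1 … 100). Active stage was read after 8 days and dormant stage after 12 days of incubation. Inhibition was read by XTT reduction menadione assay (XRMA), absorbance 470 nm. MIC90 is the concentration giving ≥90% inhibition (µg/mL).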

[32] = system: Bacillus subtilis; experiment: Antibacterial activity against Bacillus subtilis; type: functional
[33] = Selectivity index, ratio of GI50 for human MCF7 cells to MIC90 for Mycobacterium tuberculosis H37Ra ATCC 25177 active stage; type: toxicity, cell-based; settings: read-out: Selectivity Index; method in brief: as §2
[34] = system: Staphylococcus aureus; experiment: Antibacterial activity against Staphylococcus aureus; type: functional
[35] = Selectivity index, ratio of GI50 for human MCF7 cells to MIC90 for Mycobacterium bovis BCG ATCC 35743 active stage; type: toxicity, cell-based; settings: read-out: Selectivity Index; method in brief: as §2
[36] = Antitubercular activity against Mycobacterium tuberculosis H37Ra ATCC 25177 active stage measured on day 8 by XTT reduction menadione based two-fold dilution assay; type: functional; settings: ATCC 25177, 192 h; method in brief: as §4
[37] = system: Pseudomonas aeruginosa; experiment: Antibacterial activity against Pseudomonas aeruginosa; type: functional

For COc1ccc(-c2csc(N/N=C(\C)c3sc(-c4ccccc4)nc3C)n2)cc1, the inhibition of growth at 3 µg/mL [1] was 48.7%, the inhibition of growth at 3 µg/mL [2] was 48.8% and the selectivity ratio [3] was 15. For the same compound, the GI50 ([4]; THP1 cells) was greater than 100 µg/mL, the GI90 ([4]; thp-1) was greater than 100 µg/mL and the GI50 ([5]; HCT116 cells) was greater than 100 µg/mL. It also gave a GI90 ([5]; hct-116) greater than 100 µg/mL, an inhibition of growth at 30 µg/mL [6] of 83.7% and a GI50 ([7]; MCF7 cells) greater than 100 µg/mL. For the same compound, the GI90 ([7]; mcf7) was greater than 100 µg/mL, the IC50 [8] was 2.82 µg/mL (≈ 6.71 µM) and the MIC90 [8] was 14 µg/mL (≈ 33.3 µM). The selectivity ratio [9] was 14, the selectivity ratio [10] was 15 and the inhibition of growth at 30 µg/mL [11] was 84.6%. The inhibition of growth at 3 µg/mL [12] was 44.9%, the selectivity ratio [13] was 14 and the selectivity ratio [14] was 7. For the same compound, the selectivity ratio [15] was 7, the selectivity ratio [16] was 7 and the inhibition of growth at 10 µg/mL [17] was 66.8%. It also gave an MIC90 [18] of 9.38 µg/mL (≈ 22.3 µM), an MIC90 [19] of 12.3 µg/mL (≈ 29.3 µM) and an inhibition of growth at 10 µg/mL [20] of 69.2%. It also gave an IC50 [21] of 2.43 µg/mL (≈ 5.78 µM), an MIC90 [21] of 13.5 µg/mL (≈ 32.1 µM) and a selectivity ratio [22] of 7. The inhibition of growth at 10 µg/mL [23] was 71.1%, the inhibition of growth at 10 µg/mL [24] was 69.9% and the MIC [25] was greater than 30 µg/mL. For the same compound, the selectivity ratio [26] was 7, the inhibition of growth at 30 µg/mL [27] was 82.5% and the inhibition of growth at 3 µg/mL [28] was 52.1%. It also gave an inhibition of growth at 30 µg/mL [29] of 85%, a selectivity ratio [30] of 14 and an IC50 [31] of 0.075 µg/mL (≈ 0.178 µM). The MIC90 [31] was 7.15 µg/mL (≈ 17 µM), the MIC [32] was greater than 30 µg/mL and the selectivity ratio [33] was 15. It also gave an MIC [34] greater than 30 µg/mL, a selectivity ratio [35] of 7 and an IC50 [36] of 0.078 µg/mL (≈ 0.185 µM). For the same compound, the MIC90 [36] was 6.87 µg/mL (≈ 16.3 µM) and the MIC [37] was greater than 30 µg/mL.
